Key:
[1] = Octanol water partition coefficient was determined at pH 7.4; assay type: physicochemical
Cytochrome P450 3A4 = Cytochrome P450 3A4 (Homo sapiens, UniProt P08684); assay: Inhibition of human liver microsome Cytochrome P3A4; assay type: microsomes
Method in brief: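 CYP3A4 inhibition was measured by a published fluorometric method using BFC as the substrate.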

Chain of Cytochrome P450 3A4 (P08684 whole entry): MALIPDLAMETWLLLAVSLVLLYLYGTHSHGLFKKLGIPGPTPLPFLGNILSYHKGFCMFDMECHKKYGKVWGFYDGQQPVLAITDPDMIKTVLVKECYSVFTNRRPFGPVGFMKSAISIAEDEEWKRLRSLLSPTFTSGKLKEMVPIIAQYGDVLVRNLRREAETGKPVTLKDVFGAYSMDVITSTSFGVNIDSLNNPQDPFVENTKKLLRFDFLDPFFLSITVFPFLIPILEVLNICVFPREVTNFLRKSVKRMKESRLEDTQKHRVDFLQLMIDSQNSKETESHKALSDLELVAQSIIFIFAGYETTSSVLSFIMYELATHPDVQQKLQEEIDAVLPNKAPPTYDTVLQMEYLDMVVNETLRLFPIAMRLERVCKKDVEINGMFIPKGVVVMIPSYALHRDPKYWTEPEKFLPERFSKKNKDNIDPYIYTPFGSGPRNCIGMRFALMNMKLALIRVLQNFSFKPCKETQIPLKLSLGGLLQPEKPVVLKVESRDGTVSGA

Q: Which logD [1] does the source give for COc1nc(N)c(CN)c(-c2ccc(Cl)cc2Cl)n1 here?
A: The logD was 1.6.

Q: With Cc1nc(N)c(CN)c(-c2ccc(Cl)cc2Cl)n1 as the molecule, how does the logD [1] read?
A: Its logD is 1.4.

Q: With NCc1c(N)nc(N)nc1-c1ccc(Cl)cc1Cl as the molecule, how does the logD [1] read?
A: The logD was 0.4.

Q: Which IC50 (Cytochrome P450 3A4) does the source give for NCc1c(N)nc(-c2ccccc2)nc1-c1ccc(Cl)cc1Cl here?
A: The IC50 was 5.4 µM.

Q: What about the logD [1] of the same molecule?
A: The logD was 3.
